From ChEMBL document CHEMBL4699498 (J Med Chem, 2020) come the findings set out here.

Activity calls are given as the source filed them. No cut-off for these calls is given here. Some results are limits rather than exact numbers.

In data set [1] the target is T1, Protein cereblon/Poly [ADP-ribose] polymerase 1 (Homo sapiens, UniProt P09874+Q96SW2). In words: Protac activity at CRBN/PARP1 in human MDA-MB-436 cells assessed as PARP1 protein degradation at 1 to 10 nM incubated for 24 hrs by western blot analysis. Type of data set: cell-based. To be noted: dose nM 1-10, time 24.0 hrs.
Target sequence in this assay (P09874 2-1014 limits assumed): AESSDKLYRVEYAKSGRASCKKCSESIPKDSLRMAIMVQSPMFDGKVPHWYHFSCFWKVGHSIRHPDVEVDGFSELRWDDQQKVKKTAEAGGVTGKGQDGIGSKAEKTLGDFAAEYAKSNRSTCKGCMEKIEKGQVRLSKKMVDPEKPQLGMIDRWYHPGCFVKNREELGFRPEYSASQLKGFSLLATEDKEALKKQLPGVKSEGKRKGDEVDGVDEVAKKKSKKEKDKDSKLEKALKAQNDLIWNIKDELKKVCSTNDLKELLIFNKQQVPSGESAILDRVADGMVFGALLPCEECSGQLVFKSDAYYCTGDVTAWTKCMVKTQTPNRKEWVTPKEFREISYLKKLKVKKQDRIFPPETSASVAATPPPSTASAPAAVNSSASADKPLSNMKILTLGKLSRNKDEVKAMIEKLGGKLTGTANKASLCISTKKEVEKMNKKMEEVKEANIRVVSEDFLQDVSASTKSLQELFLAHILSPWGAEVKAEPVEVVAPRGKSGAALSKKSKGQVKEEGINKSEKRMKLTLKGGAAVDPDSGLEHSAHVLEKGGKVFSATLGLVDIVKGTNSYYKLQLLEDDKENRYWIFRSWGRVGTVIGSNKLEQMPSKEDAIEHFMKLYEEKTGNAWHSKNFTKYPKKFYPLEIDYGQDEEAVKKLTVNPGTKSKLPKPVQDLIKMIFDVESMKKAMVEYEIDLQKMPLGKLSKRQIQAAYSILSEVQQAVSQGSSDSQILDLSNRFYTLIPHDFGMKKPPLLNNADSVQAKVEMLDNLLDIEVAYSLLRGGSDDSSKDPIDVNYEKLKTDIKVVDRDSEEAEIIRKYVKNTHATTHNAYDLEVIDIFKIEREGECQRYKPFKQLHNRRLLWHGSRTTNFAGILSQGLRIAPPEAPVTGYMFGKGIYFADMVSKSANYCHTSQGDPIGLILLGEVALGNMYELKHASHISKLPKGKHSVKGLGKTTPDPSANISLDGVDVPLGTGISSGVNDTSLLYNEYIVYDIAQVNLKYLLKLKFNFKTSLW
Target sequence in this assay (Q96SW2 whole entry partner): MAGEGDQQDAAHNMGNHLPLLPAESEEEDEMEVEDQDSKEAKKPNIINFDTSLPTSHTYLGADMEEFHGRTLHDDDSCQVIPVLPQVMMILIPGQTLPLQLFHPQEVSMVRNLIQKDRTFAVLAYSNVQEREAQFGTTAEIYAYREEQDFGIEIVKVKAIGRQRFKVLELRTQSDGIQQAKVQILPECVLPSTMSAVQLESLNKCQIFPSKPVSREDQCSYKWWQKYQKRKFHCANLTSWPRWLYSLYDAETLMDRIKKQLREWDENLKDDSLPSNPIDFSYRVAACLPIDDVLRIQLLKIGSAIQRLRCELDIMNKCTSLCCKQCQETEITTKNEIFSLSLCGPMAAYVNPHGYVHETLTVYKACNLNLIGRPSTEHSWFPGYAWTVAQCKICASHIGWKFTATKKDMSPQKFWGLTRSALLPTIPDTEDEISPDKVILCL
Data set [2] addresses T1, Protein cereblon/Poly [ADP-ribose] polymerase 1. In words: Protac activity at CRBN/PARP1 in human SW-620 cells assessed as induction of PARP1 degradation incubated for 24 hrs by Western blot analysis. Type of data set: cell-based. In a few lines: (§1)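 Concentration-response over a wide range, 24 h exposure; PARP1 quantified by western blot and normalized to β-tubulin density; DC50 derived from two biologically independent experiments.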
Target sequence in this assay (P09874 whole entry): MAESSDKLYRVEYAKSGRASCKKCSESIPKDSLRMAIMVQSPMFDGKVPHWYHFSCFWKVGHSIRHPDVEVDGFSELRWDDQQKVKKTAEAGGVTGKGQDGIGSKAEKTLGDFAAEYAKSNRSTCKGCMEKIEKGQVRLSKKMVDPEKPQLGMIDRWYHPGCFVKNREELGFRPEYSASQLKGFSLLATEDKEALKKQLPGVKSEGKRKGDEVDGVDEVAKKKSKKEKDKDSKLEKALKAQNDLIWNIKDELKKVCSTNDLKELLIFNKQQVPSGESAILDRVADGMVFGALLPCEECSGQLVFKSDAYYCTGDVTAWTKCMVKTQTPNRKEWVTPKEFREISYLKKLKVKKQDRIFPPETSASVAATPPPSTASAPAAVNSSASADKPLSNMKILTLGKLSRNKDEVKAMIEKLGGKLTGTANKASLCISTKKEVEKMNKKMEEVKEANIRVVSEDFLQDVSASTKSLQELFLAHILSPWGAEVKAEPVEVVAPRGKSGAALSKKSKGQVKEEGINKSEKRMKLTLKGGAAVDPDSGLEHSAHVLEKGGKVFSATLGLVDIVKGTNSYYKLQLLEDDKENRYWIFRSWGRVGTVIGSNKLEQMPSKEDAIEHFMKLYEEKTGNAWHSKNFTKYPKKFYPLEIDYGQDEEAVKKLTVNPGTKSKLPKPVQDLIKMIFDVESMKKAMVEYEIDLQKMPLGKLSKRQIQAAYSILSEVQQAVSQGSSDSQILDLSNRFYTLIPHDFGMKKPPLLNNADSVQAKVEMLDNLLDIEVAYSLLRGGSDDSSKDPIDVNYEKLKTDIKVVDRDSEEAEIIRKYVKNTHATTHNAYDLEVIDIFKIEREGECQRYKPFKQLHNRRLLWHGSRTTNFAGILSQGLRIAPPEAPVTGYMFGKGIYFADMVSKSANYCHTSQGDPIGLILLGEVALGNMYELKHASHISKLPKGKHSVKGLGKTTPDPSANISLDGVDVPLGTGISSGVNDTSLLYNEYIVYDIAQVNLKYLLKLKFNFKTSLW
Target sequence in this assay (Q96SW2 whole entry): as the sequence (Q96SW2 whole entry partner) above

For data set [3] the target is unchanged. As to the kind of experiment: Protac activity at CRBN/PARP1 in human SW-620 cells assessed as induction of PARP1 degradation at 30 nM measured within 1 hr by Western blot analysis. Type of data set: cell-based. To be noted: time hrs <=1. In a few lines:
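Time course at 30 nM in MDA-MB-436 or SW620 cells; PARP1 immunoblotted at successive time points, β-tubulin as loading control.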
Target sequence in this assay (P09874 2-1014 limits assumed): as the sequence (P09874 2-1014 limits assumed) above
Target sequence in this assay (Q96SW2 whole entry partner): as the sequence (Q96SW2 whole entry partner) above

The target is the same in data set [4]. As to the kind of experiment: Protac activity at CRBN/PARP1 in human CAPAN-1 cells assessed as induction of PARP1 degradation at 100 nM measured after 6 hrs by Western blot analysis. It counts as cell-based. The gist of the method: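 Capan-1 cells were treated with 100 nM over a time course. PARP1 was measured by western blot and normalized to β-tubulin.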
Target sequence in this assay (P09874 2-1014 limits assumed): as the sequence (P09874 2-1014 limits assumed) above
Target sequence in this assay (Q96SW2 whole entry partner): as the sequence (Q96SW2 whole entry partner) above
On the technique in general: A western blot detects proteins with antibodies after separation by electrophoresis.

Data set [5] shares this target. As to the kind of experiment: Protac activity at CRBN/PARP1 in human PC-3 cells assessed as induction of PARP1 degradation measured after 24 hrs by Western blot analysis. It counts as cell-based. In a few lines: as §1
Target sequence in this assay (P09874 whole entry): as the sequence (P09874 whole entry) above
Target sequence in this assay (Q96SW2 whole entry): as the sequence (Q96SW2 whole entry partner) above
Data set [6] shares this target. As to the kind of experiment: Protac activity at CRBN/PARP1 in human LNCaP cells assessed as induction of PARP1 degradation at 30 nM incubated for 1 to 24 hrs by Western blot analysis. It counts as cell-based. Conditions: time hrs 1-24.
Target sequence in this assay (P09874 2-1014 limits assumed): as the sequence (P09874 2-1014 limits assumed) above
Target sequence in this assay (Q96SW2 whole entry partner): as the sequence (Q96SW2 whole entry partner) above
Data set [7] has the same target. As to the kind of experiment: Protac activity at CRBN/PARP1 in human PC-3 cells assessed as induction of PARP1 degradation at 30 nM incubated for 1 to 24 hrs by Western blot analysis. Type of data set: cell-based. To be noted: time hrs 1-24.
Target sequence in this assay (P09874 2-1014 limits assumed): as the sequence (P09874 2-1014 limits assumed) above
Target sequence in this assay (Q96SW2 whole entry partner): as the sequence (Q96SW2 whole entry partner) above
Data set [8] shares this target. As to the kind of experiment: Protac activity at CRBN/PARP1 in human MDA-MB-231 cells assessed as induction of PARP1 degradation at 30 nM incubated for 1 to 24 hrs by Western blot analysis. It counts as cell-based. Conditions: time hrs 1-24.
Target sequence in this assay (P09874 2-1014 limits assumed): as the sequence (P09874 2-1014 limits assumed) above
Target sequence in this assay (Q96SW2 whole entry partner): as the sequence (Q96SW2 whole entry partner) above
Data set [9] has the same target. As to the kind of experiment: Protac activity at CRBN/PARP1 in human SW-620 cells assessed as induction of PARP1 degradation at 30 nM incubated for 24 hrs in presence of 0.1 to 1 uM PARP1 inhibitor olaparib by Western blot analysis. It counts as cell-based.
For data set [10] the target is unchanged. As to the kind of experiment: Protac activity at CRBN/PARP1 in human SW-620 cells assessed as induction of PARP1 degradation at 30 nM incubated for 24 hrs in presence of NEDD8-activating E1 enzyme inhibitor MLN4924 by Western blot analysis. It counts as cell-based.
Another data set concerns HCC1937. As to the kind of experiment: Antiproliferation activity against human HCC1937 assessed as cell growth inhibition incubated for 7 days by CCK-8 assay. It counts as functional, cell-based. To be noted: time 7.0 day. In a few lines:
(§2)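 Cells were sub-cultured at least twice and seeded for 24 h before dosing. Compounds came from 10 mM DMSO stocks, given as 10 points of 3-fold serial dilution starting at 10-20 μM. Incubation was about 7 days (Capan-1 13 days) at 37 °C, 5% CO2. Read-out was CCK-8 absorbance at 450 nm, as % growth versus DMSO wells (duplicate wells). IC50 was fitted by nonlinear regression; three independent experiments.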

Data set [11] has as its system SW-620. As to the kind of experiment: Antiproliferation activity against human SW620 assessed as cell growth inhibition incubated for 7 days by CCK-8 assay. It counts as functional, cell-based. To be noted: time 7.0 day. The gist of the method:
as §2

For the next data set, the system named is MDA-MB-231. In words: Antiproliferation activity against human MDA-MB-231 assessed as cell growth inhibition incubated for 7 days by CCK-8 assay. It counts as functional, cell-based. Conditions: time 7.0 day. The gist of the method: as §2
In general terms: Tetrazolium dyes change colour on reduction, which living cells bring about.

The test system of data set [12] is SW-620. As to the kind of experiment: Potentiation of MMS induced cytotoxicity against human SW-620 cells preincubated for 1 hr followed by addition of MMS measured after 5 days by CCK-8 assay. Type of data set: functional, cell-based. Conditions: dose nM 3-300, time 1.0 hrs. In a few lines:
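SW620 cells (1000/well) were attached for 24 h, then preincubated 1 h with DMSO or a single compound concentration (3, 10, 100 or 300 nM). MMS was then added at 0-15 μg/mL (final concentration not stated). Incubation ran 5 days, followed by CCK-8 read at 450 nm. Growth was expressed as % of DMSO-only wells, mean of three wells.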

In the next data set the test system is L02. As to the kind of experiment: Cytotoxicity against human L02 cells assessed as reduction in cell viability incubated for 120 hrs by CCK-8 assay. To be noted: l02, 120 h. Type of data set: cell-based.
A further data set relates to HEK293. As to the kind of experiment: Cytotoxicity against human HEK293 cells assessed as cell viability incubated for 120 hrs by CCK-8 assay. It counts as cell-based. To be noted: hek293, 120 h.
The next data set relates to MCF-10A. In words: Cytotoxicity against human MCF-10A cells assessed as reduction in cell viability incubated for 120 hrs by CCK-8 assay. It counts as cell-based.
A further data set deals with MDA-MB-436. As to the kind of experiment: Induction of DNA damage in human MDA-MB-436 cells assessed as increase in gammaH2AX foci formation incubated for 24 hrs by Western blot analysis. It counts as functional, cell-based. To be noted: dose microM 0.1-10, time 24.0 hrs. The gist of the method: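 MDA-MB-436 (BRCA1-/-) or Capan-1 (BRCA2-/-) cells were treated 24 h at the indicated concentrations. Lysis was in RIPA buffer with protease inhibitors, and 20-30 μg protein was run on SDS-PAGE. Blots were probed for γH2AX, with β-tubulin as the loading control, and detected by ECL.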

Data set [13] can be described thus: Half-life in ICR mouse at 25 mg/kg, ip by LC-tandem mass spectrometry analysis. Type of data set: ADME, organism-based. To be noted: in vivo. In a few lines: (§3)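 Female ICR mice (20-23 g, 6-7 weeks old, n = 3) received a single 25 mg/kg intraperitoneal dose formulated in 5% DMSO/15% Solutol HS15/80% D5W. Plasma was sampled at 0.5, 1, 2, 4, 6, 8 and 24 h and protein-precipitated with methanol. Compound was quantified by LC-MS/MS against a standard curve.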

Data set [14] in a line: Plasma concentration in ICR mouse at 25 mg/kg, ip at 4 hrs postinjection by LC-tandem mass spectrometry analysis. Type of data set: ADME, organism-based. In a few lines: as §3
Data set [15] can be described thus: Acute toxicity in Balb/c mouse assessed as lethality at 25 to 50 mg/kg, ip administered 5 times a week for 3 weeks. Conditions: in vivo, 504 h. Type of data set: organism-based. The gist of the method:
(§4)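 Male BALB/c nude mice (5–6 weeks) received 5×10^6 Capan-1 cells s.c. in the right armpit. At a mean tumour volume of about 150 mm³, mice were randomised by tumour volume and body weight, 6 per group. Dosing was i.p. in 5% DMSO/20% PEG400/10% Cremophor EL/65% saline, once daily five times per week for 3 weeks. Body weight was measured 2–3 times weekly.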

Data set [16] in a line: Acute toxicity in Balb/c mouse assessed as weight loss at 25 to 50 mg/kg, ip administered 5 times a week for 3 weeks. Type of data set: organism-based. Conditions: in vivo, 504 h, dose 25-50 mg/kg. In a few lines: as §4
Data set [17] is described as follows: Plasma concentration in ICR mouse at 25 mg/kg, ip at 24 hrs postinjection by LC-tandem mass spectrometry analysis. Type of data set: ADME, organism-based. In a few lines:
as §3

Data set [18] has as its target T1, Protein cereblon/Poly [ADP-ribose] polymerase 1. As to the kind of experiment: Protac activity at CRBN/PARP1 in human SW-620 cells assessed as induction of PARP1 degradation at 30 nM measured after 2 hrs by Western blot analysis.

In general, DC50 refers to the concentration giving 50% degradation. In general, half-life refers to how long it takes for the measured level to halve. Lower therefore signals fast loss. Regarding `O=C(CCCCCCCCCCC(=O)N1CCN(C(=O)c2cc(Cc3n[nH]c(=O)c4ccccc34)ccc2F)CC1)NCCNc1cccc2c1C(=O)N(C1CCC(=O)NC1=O)C2=O` (centres undefined), the result in [1], in data set [3], in data set [4], in [6], in [7] and in [8] was Active. For the same compound, the result (in the data set on HCC1937; with SW-620 [11]; in the data set with MDA-MB-231; in [18]) was Active. For the same compound, the half-maximal degradation concentration (DC50) in data set [2] was 0.509 nM; in data set [5] it was 0.578 nM. The result in [9] and in data set [10] was inactive. The Activity result in the data set on SW-620 [12] was “Dose-dependent effect”; in the data set on L02, “Non-Toxic”; in the data set with HEK293, “Non-Toxic”; in the data set with MCF-10A, “Non-Toxic”; in the data set on MDA-MB-436, “Dose-dependent effect”; in data set [15], “Non-Toxic”. In addition, the Activity entry in data set [16] is recorded as “Non-Toxic”. This compound showed a half-life in data set [13] of 3.08 h. Also, in data set [14], the concentration at 4 h came to 0.182 µM. The concentration at 24 h in data set [17] was above 0.01 µM.
